Data: ChEMBL document CHEMBL4819102, “SAR insights into TET2 catalytic domain inhibition: Synthesis of 2-Hydroxy-4-Methylene-pentanedicarboxylates” (Bioorg Med Chem, 2021)
pIC50, pKd: −log10 of the molar value. The source made the active and inactive calls. The rule behind the calls is not given here.

How the values were obtained:
[1] = tested on: THP-1; experiment: Inhibition of TET in human THP-1 cells assessed as reduction in 5hmc/5mc level at 25 uM incubated for 12 hrs by dot blot analysis relative to control; assay type: cell-based
In short: (§1)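 THP1 cells at 0.3x10^6/mL exposed 12 h to ester prodrugs (25, 50, 100 µM) with 100 µM sodium ascorbate. Genomic DNA denatured in NaOH/EDTA at 95 °C, two-fold serial dilutions dot-blotted, probed with anti-5hmC and anti-5mC antibodies, and loading checked by methylene blue. Inhibition taken from the 5hmC/5mC ratio; means of at least three experiments, below 5% reported not detected.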

[2] = tested on: THP-1; experiment: Inhibition of TET in human THP-1 cells assessed as reduction in 5hmc/5mc level at 50 uM incubated for 12 hrs by dot blot analysis relative to control; assay type: cell-based; in short: as §1
[3] = tested on: THP-1; experiment: Inhibition of TET in human THP-1 cells assessed as reduction in 5hmc/5mc level at 100 uM incubated for 12 hrs by dot blot analysis relative to control; assay type: cell-based; in short: as §1
[4] = Inhibition of TET (unknown origin); set-up: species or system Homo sapiens
[5] = target: T1, Methylcytosine dioxygenase TET2 (Homo sapiens, UniProt Q6N021); experiment: Inhibition of recombinant human GST-tagged TET2 (1099 to 1936 residues) expressed in Escherichia coli BL21 (DE3)pLysS assessed as reduction in 5hmc level incubated for 2 hrs by ELISA
[6] = target: T1, Methylcytosine dioxygenase TET2; experiment: Potency index, ratio of IC50 of NOG to IC50 of compound for inhibition of recombinant human GST-tagged TET2 (1099 to 1936 residues) expressed in Escherichia coli BL21 (DE3)pLysS assessed as reduction in 5hmc level incubated for 2 hrs by ELISA
[7] = target: T2, Methylcytosine dioxygenase TET3 (Homo sapiens, UniProt O43151); experiment: Inhibition of TET3 (unknown origin)
[8] = target: T3, Methylcytosine dioxygenase TET1 (Homo sapiens, UniProt Q8NFU7); experiment: Inhibition of TET1 (unknown origin)
[9] = target: T3, Methylcytosine dioxygenase TET1; experiment: Inhibition of recombinant human N-terminal Flag-tagged TET1 (1418 to 2136 residues) expressed in Baculovirus infected Sf9 cells assessed as reduction in 5hmc level incubated for 2 hrs by ELISA
[10] = target: T2, Methylcytosine dioxygenase TET3; experiment: Inhibition of recombinant human N-terminal Flag-tagged C-terminal His-tagged TET3 (824 to 1795 residues) expressed in Baculovirus infected Sf9 cells assessed as reduction in 5hmc level incubated for 2 hrs by ELISA
[11] = target: T1, Methylcytosine dioxygenase TET2; experiment: Reversible inhibition of recombinant human GST-tagged TET2 (1099 to 1936 residues) expressed in Escherichia coli BL21 (DE3)pLysS assessed as restoration of enzyme activity in presence of alpha-KG at 20 uM incubated for 2 hrs by ELISA
In short: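 TET2 catalytic domain (100 nM) preincubated with 12.5 µM inhibitor, then α-KG added at increasing concentrations. Anti-5hmC/HRP detection, TMB read at 450 nm; activity expressed relative.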

[12] = target: T1, Methylcytosine dioxygenase TET2; experiment: Binding affinity to human recombinant TET2 (1099 to 1936) catalytic domain assessed as dissociation constant by micro-scale thermophoresis analysis
[13] = target: T3, Methylcytosine dioxygenase TET1; experiment: Inhibition of TET1 (unknown origin) at 50 mM in presence of alpha-KG relative to control
[14] = target: T1, Methylcytosine dioxygenase TET2; conditions: dose 10.0 mM
[15] = target: T3, Methylcytosine dioxygenase TET1; experiment: Inhibition of TET1 (unknown origin) at 10 mM in presence of alpha-KG relative to control
[16] = target: T1, Methylcytosine dioxygenase TET2; conditions: dose 50.0 mM

T3 sequence (Q8NFU7 whole entry, the tested form may be a part): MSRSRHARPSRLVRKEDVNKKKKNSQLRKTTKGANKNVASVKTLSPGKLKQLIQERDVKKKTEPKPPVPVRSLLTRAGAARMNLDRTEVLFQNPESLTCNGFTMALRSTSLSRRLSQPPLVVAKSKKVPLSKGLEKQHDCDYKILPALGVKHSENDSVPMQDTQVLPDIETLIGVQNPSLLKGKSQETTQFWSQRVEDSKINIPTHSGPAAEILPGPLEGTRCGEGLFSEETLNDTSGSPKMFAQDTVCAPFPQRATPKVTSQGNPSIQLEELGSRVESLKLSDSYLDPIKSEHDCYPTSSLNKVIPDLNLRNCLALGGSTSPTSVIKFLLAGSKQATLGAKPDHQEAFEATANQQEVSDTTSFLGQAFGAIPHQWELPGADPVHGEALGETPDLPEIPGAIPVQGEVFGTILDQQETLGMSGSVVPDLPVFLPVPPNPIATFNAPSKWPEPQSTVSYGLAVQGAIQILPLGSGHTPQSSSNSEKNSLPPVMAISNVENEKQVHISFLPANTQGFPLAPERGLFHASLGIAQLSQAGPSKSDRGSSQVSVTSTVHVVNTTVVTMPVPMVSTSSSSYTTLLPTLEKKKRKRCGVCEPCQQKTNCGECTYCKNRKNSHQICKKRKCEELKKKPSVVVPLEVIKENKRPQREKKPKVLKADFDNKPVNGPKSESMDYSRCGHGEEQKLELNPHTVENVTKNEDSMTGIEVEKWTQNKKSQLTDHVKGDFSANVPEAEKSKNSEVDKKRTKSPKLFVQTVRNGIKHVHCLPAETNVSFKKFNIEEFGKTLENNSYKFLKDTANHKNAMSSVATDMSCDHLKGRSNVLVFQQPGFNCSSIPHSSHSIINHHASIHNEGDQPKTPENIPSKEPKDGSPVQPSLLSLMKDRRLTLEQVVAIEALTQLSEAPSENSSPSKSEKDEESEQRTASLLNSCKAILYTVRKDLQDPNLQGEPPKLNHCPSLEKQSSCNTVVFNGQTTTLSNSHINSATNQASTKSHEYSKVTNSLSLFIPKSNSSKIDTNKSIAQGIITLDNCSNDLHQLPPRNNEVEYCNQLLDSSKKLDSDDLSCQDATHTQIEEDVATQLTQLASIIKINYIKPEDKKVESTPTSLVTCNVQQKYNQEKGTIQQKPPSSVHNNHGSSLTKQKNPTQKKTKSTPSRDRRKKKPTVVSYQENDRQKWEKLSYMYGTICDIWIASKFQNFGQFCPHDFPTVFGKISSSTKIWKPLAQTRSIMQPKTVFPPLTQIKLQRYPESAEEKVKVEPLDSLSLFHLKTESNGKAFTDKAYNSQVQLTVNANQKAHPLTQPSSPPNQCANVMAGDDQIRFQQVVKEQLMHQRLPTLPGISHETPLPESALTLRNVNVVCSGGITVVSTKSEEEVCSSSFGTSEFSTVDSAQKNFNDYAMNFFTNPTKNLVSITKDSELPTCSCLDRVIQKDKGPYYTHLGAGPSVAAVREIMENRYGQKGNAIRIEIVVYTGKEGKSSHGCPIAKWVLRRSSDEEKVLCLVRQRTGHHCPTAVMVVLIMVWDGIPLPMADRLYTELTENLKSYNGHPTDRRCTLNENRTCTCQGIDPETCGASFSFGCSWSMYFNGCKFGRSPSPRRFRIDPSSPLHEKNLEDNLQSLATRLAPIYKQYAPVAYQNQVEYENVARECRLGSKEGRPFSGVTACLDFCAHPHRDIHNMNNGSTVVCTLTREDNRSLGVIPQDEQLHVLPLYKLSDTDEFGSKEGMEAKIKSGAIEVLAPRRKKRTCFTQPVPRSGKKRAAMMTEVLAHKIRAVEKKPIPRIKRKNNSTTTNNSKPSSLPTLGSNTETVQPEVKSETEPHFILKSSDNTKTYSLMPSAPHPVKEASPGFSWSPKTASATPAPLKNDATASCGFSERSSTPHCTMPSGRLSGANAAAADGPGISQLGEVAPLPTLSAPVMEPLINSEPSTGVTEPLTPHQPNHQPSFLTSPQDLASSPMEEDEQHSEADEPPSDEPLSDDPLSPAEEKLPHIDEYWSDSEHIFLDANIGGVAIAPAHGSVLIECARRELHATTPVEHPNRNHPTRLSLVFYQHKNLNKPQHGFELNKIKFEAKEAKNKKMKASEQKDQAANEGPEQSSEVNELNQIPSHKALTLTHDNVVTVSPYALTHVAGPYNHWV

Compound | inhibition [1] | inhibition [2] | inhibition [3] | other results
COC(=O)/C=C/C(=O)OC | < 5% | 21% | 33% | 
C=C(CC(=O)C(=O)OCC)C(=O)OCC | < 5% | 27% | 44% | 
CCOC(=O)C(C)CC(F)(F)C(=O)OCC (centres undefined) | 14% | 9% | 22% | 
C=C(CC(F)(F)C(=O)OCC)C(=O)OCC | 12% | 20% | 29% | 
C=C(CC(C)O)C(=O)OCC (racemic) | 15% | 27% | 47% | 
C=C(NC(C)=O)C(=O)OC | < 5% | < 5% | < 5% | 
C=C(CCC(=O)OC)C(=O)OC | < 5% | 7% | 22% | 
CCOC(=O)C(O)CC1(C(=O)OCC)CC1 (racemic) | < 5% | < 5% | < 5% | 
O=C(O)CNC(=O)C(=O)O [N-OXALYLGLYCINE] |  |  |  | pIC50 [4]: 4.10
O=C(O)CC[C@H](O)C(=O)O |  |  |  | pIC50 [4]: 2.44
COC(=O)CCC(=O)OC | < 5% | 7% | 15% | 
O=C(O)/C=C/C(=O)O [FUMARIC ACID] |  |  |  | pIC50 [4]: 2.62
COC(=O)CNC(=O)C(=O)OC | 56% | 62% | 64% | 
O=C(O)CCC(=O)O [SUCCINIC ACID] |  |  |  | pIC50 [4]: 2.55
C=C(CC(F)C(=O)OCC)C(=O)OCC (racemic) | 9% | 11% | 41% | 
O=C(O)/C=C/C(=O)C(=O)O |  |  |  | pIC50 [5]: 3.97
C=C(CC(Cl)C(=O)OC)C(=O)OC (centres undefined) | 40% | 54% | 66% | 
COC(=O)/C=C/C(=O)C(=O)OC | 7% | 17% | 34% | 

Compound | inhibition [1] | inhibition [2] | inhibition [3] | other results
COC(=O)CCC(O)C(=O)OC (centres undefined) | 9% | 18% | 29% | 
C=C(C[C@H](O)C(=O)O)C(=O)O |  |  |  | Ratio IC50 [6]: 2; pIC50 [5]: 4.98
CCOC(=O)C(=O)CC1(C(=O)OCC)CC1 | 19% | 29% | 33% | 
C=C(CC(O)(C(=O)OCC)C(F)(F)F)C(=O)OCC (racemic) | 49% | 67% | 79% | 
C=C(CC(C)(O)C(=O)OCC)C(=O)OCC (racemic) | 54% | 71% | 80% | 
O=C(C[C@@H](O)CCc1ccc(O)c(O)c1)O[C@@H]1Cc2c(O)cc(O)cc2C[C@@H]1c1ccc(O)c(O)c1 |  |  |  | pIC50 [7]: 5.64; pIC50 [8]: 5.46
C=C(CC(O)C(=O)OCC)C(=O)OCC (racemic) | 55% | 68% | 73% | 
CCOC(=O)C(C)CC(O)C(=O)OCC (racemic) | < 5% | 14% | 41% | 
C=C(C[C@@H](O)C(=O)O)C(=O)O |  |  |  | Ratio IC50 [6]: 2; pIC50 [5]: 4.96
COC(=O)C(=O)CC(C)C(=O)OC (centres undefined) | < 5% | < 5% | < 5% | 
C=C(CC(O)(C(=O)OCC)C(C)C)C(=O)OCC (racemic) | 17% | 37% | 43% | 
C=C(CC(O)C(=O)O)C(=O)O (centres undefined) |  |  |  | pIC50 [9]: 5.82; Ratio IC50 [6]: 2; pIC50 [10]: 5.06; inhibition [11]: Active; pKd [12]: 6.52
O=C(O)CC[C@@H](O)C(=O)O |  |  |  | inhibition [13]: 47%; pIC50 [4]: 2.19; inhibition [14]: 33%; inhibition [15]: 28%; inhibition [16]: 83%
C=C(CC(O)(CC)C(=O)OCC)C(=O)OCC (racemic) | 29% | 45% | 48% | 
CC(C)CC(NC(=O)C(=O)O)C(=O)O (centres undefined) |  |  |  | pIC50 [4]: 4.74
COC(=O)CCC(=O)C(=O)OC | < 5% | < 5% | < 5% | 
CCC(CC(=O)C(=O)OC)C(=O)OC (centres undefined) | < 5% | < 5% | < 5% | 
